Data as given in ChEMBL document CHEMBL1134922, “Substituted 4-(2,2-diphenylethyl)pyridine-N-oxides as phosphodiesterase-4 inhibitors: SAR study directed toward the improvement of pharmacokinetic parameters” (Bioorg Med Chem Lett, 2002).
Values joined by “and” are separate entries in the source; they are usually repeats but may differ in a detail not shown here. Equal entries are not always repeated. Each block holds one molecule with its values, some of them ahead of it. Active and inactive are the calls of the source. The rule behind the calls is not given here.

Experiments:
[1] = target: 3',5'-cyclic-AMP phosphodiesterase 4A (Homo sapiens, UniProt P27815); assay: Inhibition of human Phosphodiesterase 4A isoform using construct representing the common region of spliced variants expressed as GST-fusion proteins in Sf9 cells.
Sequence of 3',5'-cyclic-AMP phosphodiesterase 4A (P27815 whole entry, looked up, stated change not applied, the tested form may be a part, canonical isoform): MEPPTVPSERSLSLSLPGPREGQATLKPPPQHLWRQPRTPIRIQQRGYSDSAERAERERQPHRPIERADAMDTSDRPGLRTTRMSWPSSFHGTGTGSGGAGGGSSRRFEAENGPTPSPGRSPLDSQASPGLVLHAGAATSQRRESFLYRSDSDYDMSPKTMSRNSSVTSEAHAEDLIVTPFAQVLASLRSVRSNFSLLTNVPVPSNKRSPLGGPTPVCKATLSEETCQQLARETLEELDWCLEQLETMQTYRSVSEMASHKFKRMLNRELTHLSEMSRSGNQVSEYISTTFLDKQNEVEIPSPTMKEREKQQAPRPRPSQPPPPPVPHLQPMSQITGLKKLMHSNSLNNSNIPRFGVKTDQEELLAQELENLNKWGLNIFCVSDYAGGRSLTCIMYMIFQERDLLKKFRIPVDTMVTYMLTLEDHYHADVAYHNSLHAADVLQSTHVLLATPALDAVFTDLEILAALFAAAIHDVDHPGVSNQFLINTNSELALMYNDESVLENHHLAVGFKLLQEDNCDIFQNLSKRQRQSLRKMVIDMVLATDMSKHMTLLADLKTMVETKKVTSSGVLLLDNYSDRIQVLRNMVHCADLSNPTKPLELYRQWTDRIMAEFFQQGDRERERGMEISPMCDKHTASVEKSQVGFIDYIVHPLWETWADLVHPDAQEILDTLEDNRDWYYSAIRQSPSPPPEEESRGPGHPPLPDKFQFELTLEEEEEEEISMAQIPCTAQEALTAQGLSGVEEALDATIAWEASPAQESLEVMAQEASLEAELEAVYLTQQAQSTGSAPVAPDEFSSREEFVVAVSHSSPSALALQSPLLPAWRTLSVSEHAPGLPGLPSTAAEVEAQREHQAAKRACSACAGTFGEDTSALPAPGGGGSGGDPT

Homo sapiens = species on record: Homo sapiens; assay: Inhibition of LPS-induced TNF-alpha formation in human whole blood.; format: functional, organism-based
[2] = (§1) Inhibition of ascaris-induced bronchoconstriction in Anaesthetized squirrel monkey after treatment with 0.5 mg/kg peroral dose; format: functional; settings: route oral
[3] = Half-life in rat; format: ADME, organism-based; settings: in vivo
[4] = Cmax in ferrets after 30mg/kg oral dose; format: ADME, organism-based, Mustela putorius furo; design: dose 30 mg/kg, route oral; settings: ferret, in vivo
Method in brief: (§2)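 Ferrets dosed orally at 30 mg/kg; emesis monitored, with plasma Cmax recorded.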

Ovis aries [5] = assay: Inhibition of ascaris-induced bronchoconstriction in sheep after late treatment with 2 mg/kg intravenous dose
[6] = (§3) Inhibition of ascaris-induced bronchoconstriction in Anaesthetized squirrel monkey after treatment with 3 mg/kg peroral dose; format: functional; settings: route oral
[7] = as §1; format: functional; settings: route oral; remark: listed apart in the source
[8] = Bioavailability upon oral administration of compound; format: ADME, organism-based; settings: rat, in vivo
Method in brief: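 Rat, oral dosing at 3 mg/kg in 60% PEG200; bioavailability determined, with plasma level also sampled at 6 h.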

[9] = Half-life in Squirrel monkey; format: ADME; settings: in vivo
Cavia porcellus [10] = assay: Inhibition of the ovalbumin-induced bronchoconstriction in conscious guinea pigs after 0.5 hr pretreatment with 1 mg/kg administered intraperitoneally; format: functional; settings: route intraperitoneal
[11] = Half-life in Dog; format: ADME, organism-based, Canis lupus familiaris; settings: in vivo
[12] = (§4) Inhibition of ascaris-induced bronchoconstriction in Anaesthetized squirrel monkey after treatment with 1 mg/kg peroral dose; format: functional; settings: route oral
[13] = as §3; format: functional; settings: route oral; remark: listed apart in the source
Ovis aries [14] = assay: Inhibition of ascaris-induced bronchoconstriction in sheep after early treatment with 2 mg/kg intravenous dose
[15] = as §4; format: functional; settings: route oral; remark: listed apart in the source
Mustela putorius furo = assay: Emetic effect in ferrets to maximum 30 mg/kg oral dose; format: functional, organism-based; design: dose 30 mg/kg; method in brief: as §2
Ovis aries [16] = assay: Inhibition of ascaris-induced bronchoconstriction in sheep after early treatment with 2 mg/kg intravenous dose; format: functional
Method in brief: (§5)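 Sheep, ascaris-induced bronchoconstriction; 2 mg/kg given iv 2 h before challenge; percent inhibition of early and late responses.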

Cavia porcellus [17] = assay: Inhibition of the ovalbumin-induced bronchoconstriction in conscious guinea pigs after 4 hr pretreatment with 1 mg/kg administered intraperitoneally; format: functional; settings: route intraperitoneal
Ovis aries [18] = assay: Inhibition of ascaris-induced bronchoconstriction in sheep after late treatment with 2 mg/kg intravenous dose; format: functional; method in brief: as §5

IC50 [1]: 39 nM | IC50 (Homo sapiens): 7800 nM
Structure (SMILES): CC(c1cc[n+]([O-])cc1)C(c1ccc(C(O)(C(F)(F)F)C(F)(F)F)cc1)c1ccc(OC(F)F)c(OC(F)F)c1 (single isomer, unassigned; diastereomer 2)

IC50 [1]: 57 nM | IC50 (Homo sapiens; Homo sapiens, Blood): 5800 nM
Structure (SMILES): Cc1c[n+]([O-])cc(C)c1CC(c1ccc(C(O)(C(F)(F)F)C(F)(F)F)cc1)c1ccc(OC(F)F)c(OC(F)F)c1 (stereo unspecified)

IC50 [1]: 39 nM | IC50 (Homo sapiens): 23000 nM
Structure (SMILES): CC(c1cc[n+]([O-])cc1)C(c1ccc(C(O)(C(F)(F)F)C(F)(F)F)cc1)c1ccc(OC(F)F)c(OC(F)F)c1 (single isomer, unassigned; diastereomer 1)

Structure (SMILES): Cc1c[n+]([O-])ccc1CC(c1ccc(C(O)(C(F)(F)F)C(F)(F)F)cc1)c1ccc(OC(F)F)c(OC(F)F)c1 (stereo in doubt) [listing 1 of 2 here]
Efficacy [2]: 26% | half-life [3]: 10 h | Cmax [4]: 10 µM | IC50 [1]: 1.3 nM and 4.2 nM | Efficacy (Ovis aries [5]): 90% | Efficacy [6]: 59% | Efficacy [7]: 38% | bioavailability [8]: 60% | half-life [9]: 36 h | Efficacy (Cavia porcellus [10]): 82% | half-life [11]: 19 h | IC50 (Homo sapiens): 300 nM | Efficacy [12]: 63% | Efficacy [13]: 100% | Efficacy (Ovis aries [14]): 62% | Efficacy [15]: 33%

Structure (SMILES): Cc1c[n+]([O-])ccc1CC(c1ccc(C(O)(C(F)(F)F)C(F)(F)F)cc1)c1ccc(OC(F)F)c(OC(F)F)c1 (single isomer, unassigned; enantiomer 2)
IC50 [1]: 23 nM | IC50 (Homo sapiens): 3700 nM

IC50 [1]: 32 nM | IC50 (Homo sapiens; Homo sapiens, Blood): 7800 nM
Structure (SMILES): Cc1cc(C(O)(C(F)(F)F)C(F)(F)F)ccc1C(Cc1cc[n+]([O-])cc1)c1ccc(OC(F)F)c(OC(F)F)c1 (stereo unspecified)

IC50 [1]: 27 nM | IC50 (Homo sapiens; Homo sapiens, Blood): 3900 nM
Structure (SMILES): CCc1c[n+]([O-])ccc1CC(c1ccc(C(O)(C(F)(F)F)C(F)(F)F)cc1)c1ccc(OC(F)F)c(OC(F)F)c1 (stereo unspecified)

IC50 [1]: 42 nM | IC50 (Homo sapiens; Homo sapiens, Blood): 13000 nM
Structure (SMILES): CC(O)c1c[n+]([O-])ccc1CC(c1ccc(C(O)(C(F)(F)F)C(F)(F)F)cc1)c1ccc(OC(F)F)c(OC(F)F)c1 (stereo unspecified)

IC50 [1]: 4.2 nM | IC50 (Homo sapiens; Homo sapiens, Blood): 15000 nM
Structure (SMILES): COc1ccc([C@H](Cc2ccncc2)c2ccccc2)cc1OC1CCCC1 [CDP840]

Structure (SMILES): Cc1c[n+]([O-])ccc1CC(c1ccc(C(O)(C(F)(F)F)C(F)(F)F)cc1)c1ccc(OC(F)F)c(OC(F)F)c1 (stereo in doubt) [listing 2 of 2 here]
Emesis (Mustela putorius furo): inactive

Structure (SMILES): Cc1c[n+]([O-])ccc1CC(c1ccc(C(O)(C(F)(F)F)C(F)(F)F)cc1)c1ccc(OC(F)F)c(OC(F)F)c1 (racemic)
IC50 [1]: 2.1 nM | IC50 (Homo sapiens): 400 nM

half-life [3]: > 48 h | Cmax [4]: 14 µM | IC50 [1]: 4.2 nM | half-life [9]: > 48 h | half-life [11]: > 48 h | IC50 (Homo sapiens; Homo sapiens, Blood): 700 nM
Structure (SMILES): [O-][n+]1ccc(CC(c2ccc(C(O)(C(F)(F)F)C(F)(F)F)cc2)c2ccc(OC(F)F)c(OC(F)F)c2)cc1 (stereo unspecified)
Emesis (Mustela putorius furo): inactive | Efficacy (Ovis aries [16]): 85% | Efficacy [6]: 96% | Efficacy (Cavia porcellus [17]): 58% | Efficacy (Cavia porcellus [10]): 0% | Efficacy (Ovis aries [18]): 95%

IC50 [1]: 38 nM | IC50 (Homo sapiens; Homo sapiens, Blood): 7900 nM
Structure (SMILES): [O-][n+]1ccc(CC(c2ccc(C(O)(C(F)(F)F)C(F)(F)F)cc2)c2ccc(OC(F)F)c(OC(F)F)c2)c(CO)c1 (stereo unspecified)

IC50 [1]: 4.4 nM | IC50 (Homo sapiens; Homo sapiens, Blood): 1000 nM
Structure (SMILES): Cc1cc(C(Cc2cc[n+]([O-])cc2)c2ccc(OC(F)F)c(OC(F)F)c2)ccc1C(O)(C(F)(F)F)C(F)(F)F (stereo unspecified)

IC50 (Homo sapiens; Homo sapiens, Blood): 18000 nM
Structure (SMILES): COc1ccc([C@]2(C#N)CC[C@@H](C(=O)O)CC2)cc1OC1CCCC1 [CILOMILAST]

IC50 [1]: 18 nM | IC50 (Homo sapiens; Homo sapiens, Blood): 300 nM
Structure (SMILES): Cc1cc(CC(c2ccc(C(O)(C(F)(F)F)C(F)(F)F)cc2)c2ccc(OC(F)F)c(OC(F)F)c2)cc[n+]1[O-] (stereo unspecified)

IC50 [1]: 2.7 nM | IC50 (Homo sapiens; Homo sapiens, Blood): 2900 nM
Structure (SMILES): CC(=O)c1c[n+]([O-])ccc1CC(c1ccc(C(O)(C(F)(F)F)C(F)(F)F)cc1)c1ccc(OC(F)F)c(OC(F)F)c1 (stereo unspecified)
